Reference: ChEMBL document CHEMBL4402512, “In vitro and in silico elucidation of antidiabetic and anti-inflammatory activities of bioactive compounds from Momordica charantia L” (Bioorg Med Chem, 2019)
Active and inactive are the calls of the source. No cut-off for these calls is given here.

Legend:
[1] = biological target: Alpha amylase (Homo sapiens) (UniProt P0DUB6); assay: Inhibition of alpha-amylase (unknown origin) assessed as reduction in conversion of starch to glucose at 0.87 mM incubated for 1 hr relative to control
How it was run: (§1)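 α-Amylase inhibition was measured by a published protocol with minor modifications. Test compounds were added at 10 and 20 µL, stated as equivalent to 0.43 and 0.86 mM. Acarbose was used at 0.067 and 0.13 mM. Runs were in triplicate with three biological replications and averaged, reported as mean ± SD with one-way ANOVA.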

RAW264.7 [2] = assay: Anti-inflammatory activity in mouse RAW264.7 cells assessed as reduction in NFkappaB mRNA expression at 25 uM pre-incubated for 1 hr before […] for 18 hrs by qRT-PCR analysis; type: functional, cell-based
How it was run: (§2)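 RAW 264.7 murine macrophages grown in RPMI 1640 with 10% FBS, penicillin/streptomycin, 37 °C, 5% CO2. Seeded at 5.0 × 10^5 cells/well and held 24 h, then given 25 μM compound for 1 h before LPS (1 µg/mL) for a further 18 h. Total RNA was extracted, 500 ng was reverse-transcribed to cDNA, and target mRNA was quantified by qRT-PCR.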

Saccharomyces cerevisiae = assay: Inhibition of Saccharomyces cerevisiae alpha-glucosidase at 1.3 mM pre-incubated for 15 mins before p-nitrophenyl alpha-D-glucopyranoside substrate addition and measured after 30 mins
How it was run: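 The enzyme was Saccharomyces cerevisiae α-glucosidase, assayed by a published protocol with slight modifications. Each compound was tested at two levels, 10 and 20 µL. Acarbose served as positive control. Runs were in triplicate with three biological replications, reported as mean ± SD and analysed by one-way ANOVA.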

RAW264.7 [3] = assay: Anti-inflammatory activity in mouse RAW264.7 cells assessed as reduction in iNOS mRNA expression at 25 uM pre-incubated for 1 hr before […] for 18 hrs by qRT-PCR analysis; type: functional, cell-based; how it was run: as §2
RAW264.7 [4] = assay: Anti-inflammatory activity in mouse RAW264.7 cells assessed as reduction in IL-1beta mRNA expression at 25 uM pre-incubated for 1 hr before […] for 18 hrs by qRT-PCR analysis; type: functional, cell-based; how it was run: as §2
RAW264.7 [5] = assay: Anti-inflammatory activity in mouse RAW264.7 cells assessed as reduction in IL6 mRNA expression at 25 uM pre-incubated for 1 hr before […] for 18 hrs by qRT-PCR analysis; type: functional, cell-based; how it was run: as §2
RAW264.7 [6] = assay: Anti-inflammatory activity in mouse RAW264.7 cells assessed as reduction in Cox2 mRNA expression at 25 uM pre-incubated for 1 hr before […] for 18 hrs by qRT-PCR analysis; type: functional, cell-based; how it was run: as §2
RAW264.7 [7] = assay: Anti-inflammatory activity in mouse RAW264.7 cells assessed as reduction in TNFalpha mRNA expression at 25 uM pre-incubated for 1 hr before […] for 18 hrs by qRT-PCR analysis; type: functional, cell-based; how it was run: as §2
[8] = biological target: Alpha amylase (Homo sapiens) (UniProt P0DUB6); assay: Inhibition of alpha-amylase (unknown origin) assessed as reduction in conversion of starch to glucose at 0.13 mM incubated for 1 hr relative to control; how it was run: as §1

Sequence of Alpha amylase (Homo sapiens) (P0DUB6 whole entry, looked up): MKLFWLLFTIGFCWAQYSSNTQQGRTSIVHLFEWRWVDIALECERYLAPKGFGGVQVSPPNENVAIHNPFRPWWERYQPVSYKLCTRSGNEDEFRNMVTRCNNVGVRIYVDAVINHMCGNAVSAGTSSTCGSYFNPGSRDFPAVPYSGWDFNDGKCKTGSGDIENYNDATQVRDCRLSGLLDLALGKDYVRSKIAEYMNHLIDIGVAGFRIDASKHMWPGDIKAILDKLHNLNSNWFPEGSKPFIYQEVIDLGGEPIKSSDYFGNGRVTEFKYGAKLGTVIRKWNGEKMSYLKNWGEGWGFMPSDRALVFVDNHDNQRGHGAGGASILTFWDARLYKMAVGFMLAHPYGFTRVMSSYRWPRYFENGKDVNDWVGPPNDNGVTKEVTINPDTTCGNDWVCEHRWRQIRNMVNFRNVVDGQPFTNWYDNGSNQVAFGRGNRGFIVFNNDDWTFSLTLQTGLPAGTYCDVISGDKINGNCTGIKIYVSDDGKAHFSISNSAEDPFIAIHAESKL

SMILES	inhibition [1]	inhibition (Saccharomyces cerevisiae)	inhibition [8]	inhibition (RAW264.7 [2])	inhibition (RAW264.7 [3])	inhibition (RAW264.7 [4])	inhibition (RAW264.7 [5])	inhibition (RAW264.7 [6])	inhibition (RAW264.7 [7])
O=C(O)c1cc(O[C@@H]2OC[C@@H](O)[C@H](O)[C@H]2O)ccc1O	60.7%	56.4%	–	Active	Active	Active	Active	Active	–
C[C@H](C/C=C/C(C)(C)O)[C@H]1CC[C@@]2(C)[C@@H]3C=C[C@@]45OC[C@]3(CC[C@]12C)[C@@H]4CC[C@H](O[C@@H]1O[C@H](CO)[C@@H](O)[C@H](O)[C@H]1O)C5(C)C [MOMORDICOSIDE I]	64.2%	35.1%	–	Active	Active	Active	Active	Active	–
COC(C)(C)/C=C/C[C@@H](C)[C@H]1CC[C@@]2(C)[C@@H]3C=C[C@@]45OC[C@]3(CC[C@]12C)[C@@H]4CC[C@H](O[C@@H]1O[C@H](CO)[C@@H](O)[C@@H](O)[C@H]1O)C5(C)C	70.5%	48.5%	–	Active	Active	Active	–	–	Active
C[C@H]1O[C@H](O[C@H]2[C@H](O)[C@@H](O)[C@@H](O[C@H]3[C@H](O)[C@@H](O)C(O)O[C@@H]3CO)O[C@@H]2CO)[C@H](O)[C@@H](O)[C@@H]1N[C@H]1C=C(CO)[C@@H](O)[C@H](O)[C@H]1O (some centres not stated)	–	–	88%	–	–	–	–	–	–
C[C@H](CC(O)C(O)C(C)(C)O)[C@H]1CC[C@@]2(C)[C@@H]3C=C[C@@]45OC[C@]3(CC[C@]12C)[C@@H]4CC[C@H](O[C@@H]1O[C@H](CO)[C@@H](O)[C@@H](O)[C@H]1O)C5(C)C (some centres not stated)	66.4%	49.4%	–	Active	Active	Active	Active	Active	–
COC(C)(C)/C=C/C[C@@H](C)[C@H]1CC[C@@]2(C)[C@@H]3[C@@H](O[C@@H]4O[C@H](CO)[C@@H](O)[C@H](O)[C@H]4O)C=C4[C@@H](CC[C@H](O)C4(C)C)[C@]3(C=O)CC[C@]12C	69%	47.5%	–	Active	Active	Active	inactive	Active	–

The next lines start with results.

inhibition [1]	inhibition (Saccharomyces cerevisiae)	inhibition [8]	SMILES	inhibition (RAW264.7 [2])	inhibition (RAW264.7 [3])	inhibition (RAW264.7 [4])	inhibition (RAW264.7 [5])	inhibition (RAW264.7 [6])	inhibition (RAW264.7 [7])
63.7%	42.4%	–	C[C@H](C/C=C/C(C)(C)O)[C@H]1CC[C@@]2(C)[C@@H]3C=C[C@@]45OC[C@]3(CC[C@]12C)[C@@H]4CC[C@H](O[C@@H]1O[C@H](CO)[C@@H](O)[C@@H](O)[C@H]1O)C5(C)C [MOMORDICOSIDE F2]	Active	Active	Active	–	–	–
63.5%	35.9%	–	COC(C)(C)/C=C/C[C@@H](C)[C@H]1CC[C@@]2(C)[C@@H]3C=C[C@@]45OC[C@]3(CC[C@]12C)[C@@H]4CC[C@H](O[C@@H]1O[C@H](CO)[C@@H](O)[C@H](O)[C@H]1O)C5(C)C [MOMORDICOSIDE F1]	Active	Active	Active	–	Active	Active
